ChEMBL document CHEMBL2034930, “Alkylidene branched lupane derivatives: synthesis and antitumor activity” (Eur J Med Chem, 2012)
Active and inactive are the calls of the source. No cut-off for these calls is given here.

Legend:
[1] = tested on: DLD-1; test: Cytotoxicity against human DLD1 cells after 96 hrs by SRB assay; type: functional, cell-based
Procedure, shortened: (§1)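 Cells exposed to test compounds for 96 h, then viable cells measured by sulforhodamine B staining as a percentage of untreated controls. IC50 read from dose-response curves, averaged over at least three independent experiments. Compounds tested free and also encapsulated in soybean-lecithin liposomes extruded through a 100 nm polycarbonate membrane (hydrodynamic diameter 70-120 nm, Z-average 105 nm, encapsulation >96% by HPLC).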

[2] = tested on: A-431; test: Cytotoxicity against human A431 cells after 96 hrs by SRB assay; type: functional, cell-based; procedure, shortened: as §1
[3] = tested on: HCT-8; test: Cytotoxicity against human HCT8 cells after 96 hrs by SRB assay; type: functional, cell-based; procedure, shortened: as §1
[4] = tested on: HT-29; test: Cytotoxicity against human HT-29 cells after 96 hrs by SRB assay; type: functional, cell-based; procedure, shortened: as §1
[5] = tested on: A549; test: Cytotoxicity against human A549 cells after 96 hrs by SRB assay; type: functional, cell-based; procedure, shortened: as §1
[6] = tested on: A2780; test: Cytotoxicity against human A2780 cells after 96 hrs by SRB assay; type: functional, cell-based; procedure, shortened: as §1
[7] = tested on: 8505C; test: Cytotoxicity against human 8505C cells after 96 hrs by SRB assay; type: functional, cell-based; procedure, shortened: as §1
[8] = tested on: HCT-116; test: Cytotoxicity against human HCT116 cells after 96 hrs by SRB assay; type: functional, cell-based; procedure, shortened: as §1
[9] = Cytotoxicity against human A253 cells after 96 hrs by SRB assay; type: functional, cell-based; procedure, shortened: as §1
[10] = tested on: FaDu; test: Cytotoxicity against human FADU cells after 96 hrs by SRB assay; type: functional, cell-based; procedure, shortened: as §1
[11] = tested on: SW480; test: Cytotoxicity against human SW480 cells after 96 hrs by SRB assay; type: functional, cell-based; procedure, shortened: as §1
[12] = Solubility of the compound in water; type: physicochemical; details: buffer
[13] = Cytotoxicity against human Lipo cells after 96 hrs by SRB assay; type: functional, cell-based; procedure, shortened: as §1
[14] = tested on: SW-1736; test: Cytotoxicity against human SW1736 cells after 96 hrs by SRB assay; type: functional, cell-based; procedure, shortened: as §1
[15] = tested on: NIH3T3; test: Cytotoxicity against mouse NIH/3T3 cells after 96 hrs by SRB assay; type: cell-based; details: NIH3T3, 96 h; procedure, shortened: as §1
[16] = Cytotoxicity against human 518A2 cells after 96 hrs by SRB assay; type: functional, cell-based; procedure, shortened: as §1
[17] = tested on: MCF7; test: Cytotoxicity against human MCF7 cells after 96 hrs by SRB assay; type: functional, cell-based; procedure, shortened: as §1
[18] = tested on: SW480; test: Induction of apoptosis in human SW480 cells assessed as DNA laddering at 6 uM after 24 hrs; type: functional, cell-based
[19] = tested on: A549; test: Induction of apoptosis in human A549 cells at 0.8 uM by acridine orange/ethidium bromide staining; type: functional, cell-based
[20] = tested on: SW480; test: Induction of apoptosis in human SW480 cells assessed as DNA laddering at IC90 concentration after 24 hrs
[21] = Chemical stability of the compound; type: physicochemical
[22] = Homo sapiens, DLD-1, 96 h, read-out: IC50
[23] = Homo sapiens, A-431, 96 h, read-out: IC50
[24] = Homo sapiens, HCT-8, 96 h, read-out: IC50
[25] = Homo sapiens, HT-29, 96 h, read-out: IC50
[26] = Homo sapiens, A549, 96 h, read-out: IC50
[27] = Homo sapiens, A2780, 96 h, read-out: IC50
[28] = Homo sapiens, 8505C, 96 h, read-out: IC50
[29] = Homo sapiens, HCT-116, 96 h, read-out: IC50
[30] = Homo sapiens, A253, 96 h, read-out: IC50
[31] = Homo sapiens, FaDu, 96 h, read-out: IC50
[32] = Homo sapiens, SW480, 96 h, read-out: IC50
[33] = Homo sapiens, Lipo, 96 h, read-out: IC50
[34] = Homo sapiens, SW-1736, 96 h, read-out: IC50
[35] = Homo sapiens, 518A2, 96 h, read-out: IC50
[36] = Homo sapiens, MCF7, 96 h, read-out: IC50

Row | solubility [12] | SMILES | IC50 [1, 22] [nM] | IC50 [2, 23] [nM] | IC50 [3, 24] [nM] | IC50 [4, 25] [nM] | IC50 [5, 26] [nM] | IC50 [6, 27] [nM] | IC50 [7, 28] [nM] | IC50 [8, 29] [nM] | IC50 [9, 30] [nM] | IC50 [10, 31] [nM] | IC50 [11, 32] [nM] | IC50 [13, 33] [nM] | IC50 [14, 34] [nM] | IC50 [15] [nM] | IC50 [16, 35] [nM] | IC50 [17, 36] [nM] | other results
1 | Insoluble | C=C1C[C@]2(C)[C@H]3CC[C@@H]4[C@H]5[C@H](C(=C)C)CC[C@]5(C(=O)N5CCSCC5)CC[C@@]4(C)[C@]3(C)CC[C@H]2C(C)(C)C1=O | 1500 | 1400 | 1500 | 1600 | 1500 | 1000 | 1500 | 1300 | 1400 | 1600 | 1500 | 1500 | 1500 | 1900 | 1500 | 1400 | 
2 | Insoluble | C=C(C)[C@@H]1CC[C@]2(C(=O)OC)CC[C@]3(C)[C@H](CC[C@@H]4[C@@]5(C)C/C(=C\C)C(=O)C(C)(C)[C@@H]5CC[C@]43C)[C@@H]12 | > 30000 | 26400 | 17200 | > 30000 | > 30000 | 16100 | 26400 | 24000 | 21600 | 22400 | 16000 | 27800 | 21900 | 29100 | > 30000 | 27200 | 
3 | Insoluble | C=C1C[C@]2(C)[C@H]3CC[C@@H]4[C@H]5[C@H](C(=C)C)CC[C@]5(C(=O)OC)CC[C@@]4(C)[C@]3(C)CC[C@H]2C(C)(C)C1=O | 6400 | 4900 | 9000 | 5900 | 5100 | 5100 | 5000 | 4500 | 4000 | 7700 | 4500 | 4600 | 4900 | 4900 | 4200 | 4400 | Activity [18]: Active; Activity [19]: Active
4 | Insoluble | C=C(C)[C@@H]1CC[C@]2(C(=O)OC)CC[C@]3(C)[C@H](CC[C@@H]4[C@@]5(C)C[C@@H](CC[N+](=O)[O-])C(=O)C(C)(C)[C@@H]5CC[C@]43C)[C@@H]12 |  |  |  |  |  |  |  |  |  |  |  |  |  |  |  |  | 
5 | Insoluble | C=C1C[C@]2(C)[C@H]3CC[C@@H]4[C@H]5[C@H](C(=C)C)CC[C@]5(C=O)CC[C@@]4(C)[C@]3(C)CC[C@H]2C(C)(C)C1=O | 3700 | 3000 | 7100 | 7100 | 1800 | 1300 | 1300 | 3200 | 1000 | 5100 | 2700 | 2700 | 2100 | 4700 | 3800 | 2100 | 
6 | Insoluble | C=C(C)[C@@H]1CC[C@]2(C(=O)OC)CC[C@]3(C)[C@H](CC[C@@H]4[C@@]5(C)C[C@@H](CS(=O)(=O)CCO)C(=O)C(C)(C)[C@@H]5CC[C@]43C)[C@@H]12 | 4400 | 2800 | 4000 | 2500 | 3300 | 2600 | 3400 | 2800 | 2500 | 3800 | 2600 | 2700 | 3300 | 3200 | 2600 | 2600 | 
7 | Insoluble | C=C1C[C@]2(C)[C@H]3CC[C@@H]4[C@H]5[C@H](C(=C)C)CC[C@]5(C(=O)O)CC[C@@]4(C)[C@]3(C)CC[C@H]2C(C)(C)C1=O | 400 | 200 | 200 | 400 | 600 | 600 | 600 | 200 | 400 | 500 | 400 | 600 | 400 | 800 | 500 | 300 | Activity [20]: Active; Activity [19]: Active
8 | Insoluble | C=C/C=C1/C[C@]2(C)[C@H]3CC[C@@H]4[C@H]5[C@H](C(=C)C)CC[C@]5(C(=O)OC)CC[C@@]4(C)[C@]3(C)CC[C@H]2C(C)(C)C1=O | 14200 | 13000 | 14000 | 10900 | 13000 | 11200 | 11300 | 14600 | 10400 | 17000 | 10500 | 11600 | 15000 | 13100 | 11500 | 11200 | 
9 | Insoluble | C=C(C)[C@@H]1CC[C@]2(C(=O)OC)CC[C@]3(C)[C@H](CC[C@@H]4[C@@]5(C)C[C@@]6(CCN=N6)C(=O)C(C)(C)[C@@H]5CC[C@]43C)[C@@H]12 |  |  |  |  |  |  |  |  |  |  |  |  |  |  |  |  | IC50 ([1]; dld-1): > 30000 nM; IC50 ([2]; a-431): > 30000 nM; IC50 ([3]; hct-8): > 30 µmol; IC50 ([4]; ht-29): > 30 µmol; IC50 ([5]; a549): > 30000 nM; IC50 ([6]; a2780): > 30000 nM; IC50 ([7]; 8505c): > 30000 nM; IC50 ([8]; hct-116): > 30 µmol; IC50 ([9]; a253): > 30000 nM; IC50 ([10]; fadu): > 30000 nM; IC50 ([11]; sw480): > 30 µmol; IC50 ([13]; lipo): > 30 µmol; IC50 ([14]; sw-1736): > 30 µmol; IC50 ([16]; 518a2): > 30000 nM; IC50 ([17]; mcf7): > 30 µmol
10 | Insoluble | C=C(C)[C@@H]1CC[C@]2(C(=O)OC)CC[C@]3(C)[C@H](CC[C@@H]4[C@@]5(C)C[C@@H](CSCCO)C(=O)C(C)(C)[C@@H]5CC[C@]43C)[C@@H]12 | 2500 | 1700 | 2500 | 1400 | 2100 | 1600 | 2300 | 1900 | 1500 | 2500 | 1500 | 1800 | 2100 | 2100 | 1500 | 1500 | Activity [18]: Active; Activity [19]: Active
11 | Insoluble | C=C(C)[C@@H]1CC[C@]2(C(=O)OC)CC[C@]3(C)[C@H](CC[C@@H]4[C@@]5(C)C[C@@H](CN(C)C)C(=O)C(C)(C)[C@@H]5CC[C@]43C)[C@@H]12 |  |  |  |  |  |  |  |  |  |  |  |  |  |  |  |  | Stability [21]: Unstable

Row | SMILES | solubility [12] | IC50 [1, 22] [nM] | IC50 [2, 23] [nM] | IC50 [3, 24] [nM] | IC50 [4, 25] [nM] | IC50 [5, 26] [nM] | IC50 [6, 27] [nM] | IC50 [7, 28] [nM] | IC50 [8, 29] [nM] | IC50 [9, 30] [nM] | IC50 [10, 31] [nM] | IC50 [11, 32] [nM] | IC50 [13, 33] [nM] | IC50 [14, 34] [nM] | IC50 [15] [nM] | IC50 [16, 35] [nM] | IC50 [17, 36] [nM] | other results
12 | C=C(C)[C@@H]1CC[C@]2(CO)CC[C@]3(C)[C@H](CC[C@@H]4[C@@]5(C)CC[C@H](O)C(C)(C)[C@@H]5CC[C@]43C)[C@@H]12 [BETULIN] | Insoluble |  |  |  |  |  |  |  |  |  |  |  |  |  |  |  |  | 
13 | C=C(C)[C@@H]1CC[C@]2(C=O)CC[C@]3(C)[C@H](CC[C@@H]4[C@@]5(C)CCC(=O)C(C)(C)[C@@H]5CC[C@]43C)[C@@H]12 [BETULONAL] | Insoluble |  |  |  |  |  |  |  |  |  |  |  |  |  |  |  |  | 
14 | C=C(C)[C@@H]1CC[C@]2(C(=O)O)CC[C@]3(C)[C@H](CC[C@@H]4[C@@]5(C)CCC(=O)C(C)(C)[C@@H]5CC[C@]43C)[C@@H]12 [BETUNOLIC ACID] | Insoluble |  |  |  |  |  |  |  |  |  |  |  |  |  |  |  |  | 
15 | C=C(C)[C@@H]1CC[C@]2(C(=O)OC)CC[C@]3(C)[C@H](CC[C@@H]4[C@@]5(C)CCC(=O)C(C)(C)[C@@H]5CC[C@]43C)[C@@H]12 [METHYL BETULONATE] | Insoluble |  |  |  |  |  |  |  |  |  |  |  |  |  |  |  |  | 
